Source: PMC11877486 (Science Progress, 2025)
Counter-ions that a name gives are not always drawn. Like-named read-outs stand apart in the source and are kept apart here. Peptide text beside a SMILES is read from it.

Key:
[1] = cited from earlier work
[2] = derived from preclinical studies; cited from earlier work
Population PK model = assay type: in vivo, human
Method in brief: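 NONMEM 7.4 was fitted to 86 plasma concentrations from 20 CVVHDF patients, using FOCE to compare one- and two-compartment models. Interindividual variability was exponential. […] Validation used goodness-of-fit plots, a pcVPC with 1000 simulated patients and a 1000-sample bootstrap.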

[3] = Plasma concentration of colistin sulfate in patients on CVVHDF; assay type: in vivo; conditions: human, iv, SD
Method in brief: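 Adult patients on CVVHDF (AN69 polyacrylonitrile filter; blood flow 100–200 ml/min) received iv colistin sulfate infused over 0.5 h or 2 h. At steady state, samples were drawn from the dorsal foot artery just before dosing (Cmin) and at roughly 0.5, 1, 2, 4 and 6 h after. Plasma was stored at −80°C. Colistin A and B were measured separately by UHPLC-MS/MS on a HILIC column (LOQ 0.027 and 0.053 mg/l) and summed. AUC0−24h was calculated by the trapezoidal rule.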

[4] = cited from earlier work; remark: listed apart in the source
[5] = cited from earlier work; for population typical value CL, previous research: critically ill patients
[6] = system: isolated pathogens (CRO), mainly Klebsiella pneumoniae, Acinetobacter baumannii, Pseudomonas aeruginosa; assay: Drug sensitivity of isolated pathogens; assay type: cell-based; conditions: all isolated pathogens (CRO) of the 20 patients
[7] = cited from earlier work; for population typical value of CL: critically ill patients

In the case of `CC[C@H](C)CCCCC(=O)N[C@@H](CCN)C(=O)N[C@H](C(=O)N[C@@H](CCN)C(=O)N[C@H]1CCNC(=O)[C@H]([C@@H](C)O)NC(=O)[C@H](CCN)NC(=O)[C@H](CCN)NC(=O)[C@H](CC(C)C)NC(=O)[C@@H](CC(C)C)NC(=O)[C@H](CCN)NC1=O)[C@@H](C)O` [colistin sulfate] (HELM PEPTIDE1{[CC[C@H](C)CCCCC(=O)[*:2]].[Dab].T.[Dab].[Dab].[Dab].[dL].L.[Dab].[Dab].T}$PEPTIDE1,PEPTIDE1,5:R3-11:R2$$$V2.0), the solubility in water [1] is given as “water-soluble”, the protein binding rate [2] is given as “about 50%” and the “Q, bootstrap median” value (Population PK model; bootstrap, 1000 samples) is given as 27.15 L/h. For the same compound, the “V1, bootstrap median” value (Population PK model; bootstrap, 1000 samples) was 20.58 L, the “V2, bootstrap median” value (Population PK model; bootstrap, 1000 samples) was 34.71 L and the “θCysC, bootstrap median” value (Population PK model; bootstrap, 1000 samples) was −0.537. For the same compound, the “θwt, bootstrap median” value (Population PK model; bootstrap, 1000 samples) was 1.189, the “CL, bootstrap median” value (Population PK model; bootstrap, 1000 samples, 989 successful) was 3.18 L/h and the “θCysC, final model estimate” value (Population PK model; effect of CysC on CL, (CYSC/2.31)^θ) was −0.626. For the same compound, the “θwt, final model estimate” value (Population PK model; effect of WT on CL, (WT/65)^θ) was 1.030, the clearance (Population PK model; human, plasma, iv) was 61.5 mL/min and the “Q, final model estimate” value (Population PK model; intercompartmental clearance, patients on CVVHDF) was 25.30 L/h. The “V1, final model estimate” value (Population PK model; volume of distribution in the central compartment, patients on CVVHDF) was 20.50 L, the “V2, final model estimate” value (Population PK model; volume of distribution in the peripheral compartment, patients on CVVHDF) was 33.20 L and the AUC(0-t) [3] was 12500 ± 6410 ng·h/mL. For the same compound, the steady-state trough concentration ([4]; CRRT group, p = 0.328 vs non-CRRT) was 0.58 ± 0.30 mg/L, the steady-state trough concentration ([4]; non-CRRT group) was 0.64 ± 0.25 mg/L and the “population typical value CL, previous research” value ([5]; first of two values) was 0.994 L/h. For the same compound, the “population typical value CL, previous research” value ([5]; second of two values) was 1.5 L/h and the plasma concentration range ([5]; non-CRRT patients) was 280 to 6200 ng/mL.
Compound `C[C@@H](O)[C@H]1C(=O)N2C(C(=O)O)=C(S[C@@H]3CN[C@H](C(=O)N(C)C)C3)[C@H](C)[C@H]12` [meropenem] has an MIC [6] of no less than 8 µg/mL.
In the case of polymyxin B sulfate, the “population typical value of CL” value ([7]; CVVH group) is given as 4.52 L/h, the AUC ([7]; CVVH group, p < 0.001 vs non-CVVH) is given as 27940 ± 10920 ng·h/mL and the “population typical value of CL” value ([7]; non-CVVH group) is given as 1.95 L/h. For the same compound, the AUC ([7]; non-CVVH group) was 77890 ± 35660 ng·h/mL.
